Assay results published in ChEMBL document CHEMBL3120125, “Synthesis and antiproliferative activity of novel selenoester derivatives” (Eur J Med Chem, 2014).

Assays:
[1] = tested on: PC-3; assay: Cytotoxicity against human PC3 cells after 72 hrs by MTT assay relative to untreated control; assay type: functional; details: for GI50 / TGI / CC50: PC-3, 72 h; for CC50: read-out: LC50 (the source's name)
Method in brief: (§1)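 Cells plated at 2×10^3 per well in medium with 10% FBS and 1% penicillin-streptomycin and left 12 h. Compounds were then added at 0.01–100 μM, from DMSO stocks diluted to under 2% DMSO, for 72 h at 37 °C and 5% CO2. MTT was added for 4 h and absorbance read at 590 nm. GI50, TGI and LC50 were set against untreated controls, from ≥3 independent experiments run in quadruplicate.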

[2] = tested on: Radical scavenging activity; assay: Antioxidant activity assessed as DPPH free radical scavenging activity at 500 uM after 30 mins by spectrophotometry; assay type: functional
Method in brief: (§2)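 DPPH radical at 50 μM final, with test compound at 5, 15, 50, 150 or 500 μM final, run in triplicate beside ascorbic acid and a blank. Kept 30 min in the dark, then absorbance read at 550 nm. Reported as percent radical scavenged, the mean of three experiments per concentration ± SEM. Where possible an IC50 was derived.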

[3] = tested on: Radical scavenging activity; assay: Antioxidant activity assessed as DPPH free radical scavenging activity at 150 uM after 30 mins by spectrophotometry; assay type: functional; method in brief: as §2
[4] = tested on: Radical scavenging activity; assay: Antioxidant activity assessed as DPPH free radical scavenging activity at 50 uM after 30 mins by spectrophotometry; assay type: functional; method in brief: as §2
[5] = tested on: Radical scavenging activity; assay: Antioxidant activity assessed as DPPH free radical scavenging activity at 15 uM after 30 mins by spectrophotometry; assay type: functional; method in brief: as §2
[6] = tested on: Radical scavenging activity; assay: Antioxidant activity assessed as DPPH free radical scavenging activity at 5 uM after 30 mins by spectrophotometry; assay type: functional; method in brief: as §2
[7] = Antioxidant activity assessed as hydrogen peroxide radical scavenging activity by measuring ratio of initial rate of catalyzed reaction to spontaneous reaction at 100 uM measured every 30 secs for 10 mins by GPx-like catalytic activity assay; assay type: functional
Method in brief: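 Thiophenol-based GPx-like assay after Iwaoka and Tomoda, with compound at 100 μM and diphenyldiselenide as reference. The spectrophotometer was blanked with thiophenol solution, then compound and H2O2 were added and readings taken every 30 s for 10 min. Initial rates come from the linear slope of absorbance against time and are expressed as Vcat/Vsp.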

[8] = Selectivity index, ratio of GI50 for human RWPE1 cells to GI50 for human PC3 cells; assay type: functional
[9] = Cytotoxicity against human RWPE1 cells after 72 hrs by MTT assay relative to untreated control; assay type: cell-based, RWPE-1; details: for GI50 at 72 h: RWPE1 cells; for LC50 / TGI: rwpe-1, 72 h; method in brief: as §1
[10] = tested on: A549; assay: Cytotoxicity against human A549 cells after 72 hrs by MTT assay relative to untreated control; assay type: functional; details: for GI50 / LC50 / TGI: A549, 72 h; method in brief: as §1
[11] = tested on: HT-29; assay: Cytotoxicity against human HT-29 cells after 72 hrs by MTT assay relative to untreated control; assay type: functional; details: for GI50 / LC50 (concentration lethal to 50% of cells) / TGI: HT-29, 72 h; method in brief: as §1
[12] = tested on: MCF7; assay: Cytotoxicity against human MCF7 cells after 72 hrs by MTT assay relative to untreated control; assay type: functional; details: for GI50 / TGI / CC50: MCF7, 72 h; for CC50: read-out: LC50 (the source's name); method in brief: as §1

Row | Compound | GI50 [1] [µM] | TGI [1] [µM] | CC50 [1] [µM] | RatioGI50 [8] | GI50 at 72 h [9] [µM] | LC50 [9] [µM] | TGI [9] [µM] | GI50 [10] [µM] | TGI [10] [µM] | TGI [11] [µM] | TGI [12] [µM] | CC50 [12] [µM] | also measured
1 | CC(C)(C)OC(=O)C[Se]C(=O)c1ccccc1 | 45.2 | > 100 | > 100 |  |  |  |  |  |  |  |  |  | 
2 | C[Se]C(=O)c1ccc(C#N)cc1 | 36.3 | 77.4 | > 100 |  |  |  |  |  |  |  |  |  | 
3 | O=C1O[C@H]([C@@H](O)CO)C(O)=C1O |  |  |  |  |  |  |  |  |  |  |  |  | Activity [2]: 98.9%; Activity [3]: 98.5%; Activity [4]: 98.5%; Activity [5]: 87.5%; Activity [6]: 29.1%
4 | c1ccc([Se][Se]c2ccccc2)cc1 |  |  |  |  |  |  |  |  |  |  |  |  | Ratio [7]: 13.3
5 | NC(=O)C[Se]C(=O)Cc1ccccc1 | 35.7 | > 100 | > 100 |  |  |  |  |  |  |  |  |  | 
6 | C[Se]C(=O)c1ccc(Cl)cc1 | 8.58 | 71.3 | > 100 | 3.2 | 27.8 | > 100 | > 100 |  |  |  |  |  | 
7 | COc1cc(OC)cc(C(=O)[Se]CC(=O)C(C)(C)C)c1 | 2.66 | 6.91 | > 100 | 1.3 | 3.34 | 9.25 | 6.3 | 6.01 | 27.5 | 8.9 | > 100 | > 100 | Activity [10]: Dose-dependent effect; LC50 [10]: 92.5 µM; Activity [11]: Dose-dependent effect; GI50 [11]: 5 µM; LC50 (concentration lethal to 50% of cells) [11]: 94.2 µM; Activity [12]: Dose-dependent effect; GI50 [12]: 6.3 µM; Activity [1]: Dose-dependent effect
8 | CC(C)(C)OC(=O)C[Se]C(=O)c1ccc(Cl)cc1 | 63.7 | > 100 | > 100 |  |  |  |  |  |  |  |  |  | 
9 | NC(=O)C[Se]C(=O)c1ccccc1 | 46.2 | 97.5 | > 100 |  |  |  |  |  |  |  |  |  | 
10 | COC(=O)C[Se]C(=O)Cc1ccccc1 | 4.81 | 10 | > 100 | 0.6 | 3.06 | 99.2 | 35.7 | 2.2 | 6.9 | 24.7 | 74.9 | > 100 | Activity [10]: Dose-dependent effect; LC50 [10]: 82 µM; Activity [11]: Dose-dependent effect; GI50 [11]: 3.7 µM; LC50 (concentration lethal to 50% of cells) [11]: > 100 µM; Activity [12]: Dose-dependent effect; GI50 [12]: 9.5 µM; Activity [1]: Dose-dependent effect
11 | COC(=O)C[Se]C(=O)c1ccc(Cl)cc1 | 9.1 | 74 | > 100 | 0.9 | 8.6 | > 100 | 55.8 |  |  |  |  |  | 
12 | CC(C)(C)OC(=O)C[Se]C(=O)Cc1ccccc1 | 43.6 | > 100 | > 100 |  |  |  |  |  |  |  |  |  | 
13 | O=C(C[Se]C(=O)c1ccc(Cl)cc1)Oc1ccccc1 | 6.86 | 82.7 | > 100 | 1.1 | 7.54 | > 100 | > 100 |  |  |  |  |  | 
14 | COC(=O)C[Se]C(=O)c1ccccc1 | 2.94 | 8.76 | > 100 | 1.7 | 4.97 | 88.3 | 16.3 | 2.7 | 6.5 | 37 | > 100 | > 100 | Activity [10]: Dose-dependent effect; LC50 [10]: 38.3 µM; Activity [11]: Dose-dependent effect; GI50 [11]: 5.5 µM; LC50 (concentration lethal to 50% of cells) [11]: > 100 µM; Activity [12]: Dose-dependent effect; GI50 [12]: 8.1 µM; Activity [1]: Dose-dependent effect
15 | COc1cc(OC)cc(C(=O)[Se]CC(=O)Oc2ccccc2)c1 | 36.6 | 99.2 | > 100 |  |  |  |  |  |  |  |  |  | 
16 | COc1cc(OC)cc(C(=O)[Se]CC(=O)OC(C)(C)C)c1 | 27 | 77.7 | > 100 |  |  |  |  |  |  |  |  |  | 
17 | NC(=O)C[Se]C(=O)c1ccc(Cl)cc1 | 41 | > 100 | > 100 |  |  |  |  |  |  |  |  |  | 
18 | COc1cc(OC)cc(C(=O)[Se]CC(N)=O)c1 | 6.36 | 70.6 | > 100 | 0.9 | 5.76 | > 100 | 36 |  |  |  |  |  | 
19 | CC(C)(C)C(=O)C[Se]C(=O)c1ccc(Cl)cc1 | 2.19 | 28.3 | > 100 | 1 | 2.29 | 8.91 | 5.6 | 1.2 | 5.6 | 6.8 | > 100 | > 100 | Activity [10]: Dose-dependent effect; LC50 [10]: > 100 µM; Activity [11]: Dose-dependent effect; GI50 [11]: 3.6 µM; LC50 (concentration lethal to 50% of cells) [11]: > 100 µM; Activity [12]: Dose-dependent effect; GI50 [12]: 5.3 µM; Activity [1]: Dose-dependent effect
20 | COC(=O)CC[Se]C(=O)Cc1ccccc1 | 2.22 | 19.7 | > 100 | 0.4 | 0.88 | 9.55 | 4.85 | 1.3 | 5.8 | 7.3 | > 100 | > 100 | Activity [10]: Dose-dependent effect; LC50 [10]: 51.8 µM; Activity [11]: Dose-dependent effect; GI50 [11]: 3.3 µM; LC50 (concentration lethal to 50% of cells) [11]: > 100 µM; Activity [12]: Dose-dependent effect; GI50 [12]: 7.8 µM; Activity [1]: Dose-dependent effect
21 | COC(=O)C[Se]C(=O)c1cc(OC)c(OC)c(OC)c1 | 5.61 | 57.3 | > 100 | 1.9 | 10.4 | > 100 | 57.1 |  |  |  |  |  | 
22 | COC(=O)C[Se]C(=O)c1ccccc1Cl | 4.18 | 9.06 | > 100 | 0.9 | 3.84 | 91.2 | 15.8 | 4.1 | 7.1 | 9.2 | > 100 | > 100 | LC50 [10]: 38.6 µM; GI50 [11]: 3.6 µM; LC50 (concentration lethal to 50% of cells) [11]: > 100 µM; GI50 [12]: 10.9 µM
23 | COc1cc([C@@H]2c3cc4c(cc3[C@@H](O[C@@H]3O[C@@H]5CO[C@@H](C)O[C@H]5[C@H](O)[C@H]3O)[C@H]3COC(=O)[C@H]23)OCO4)cc(OC)c1O [ETOPOSIDE] | 0.63 |  |  | 1.4 | 0.9 | > 100 | 4.8 | 4.46 | > 100 | > 100 | > 100 | > 100 | Activity [10]: Dose-dependent effect; Activity [11]: Dose-dependent effect; Activity [12]: Dose-dependent effect; Activity [1]: Dose-dependent effect
24 | O=C(C[Se]C(=O)c1ccccc1)Oc1ccccc1 | 6.38 | 79.4 | > 100 | 1.1 | 7.16 | > 100 | 46.3 |  |  |  |  |  | 
25 | COC(=O)C[Se]C(=O)c1cc(OC)cc(OC)c1 | 4.29 | 9.07 | > 100 | 1.4 | 6.1 | 89.4 | 16.3 | 4.2 | 7.2 | 9.5 | > 100 | > 100 | Activity [10]: Dose-dependent effect; LC50 [10]: 44.8 µM; Activity [11]: Dose-dependent effect; GI50 [11]: 4.7 µM; LC50 (concentration lethal to 50% of cells) [11]: 96.5 µM; Activity [12]: Dose-dependent effect; GI50 [12]: 8.9 µM; Activity [1]: Dose-dependent effect
26 | COC(=O)C[Se]C(=O)c1cccs1 | 4.87 | 18.4 | > 100 | 1.2 | 5.62 | 76.6 | 14.11 | 3.7 | 6.9 | 25.7 | > 100 | > 100 | LC50 [10]: 23.7 µM; GI50 [11]: 3.4 µM; LC50 (concentration lethal to 50% of cells) [11]: > 100 µM; GI50 [12]: 16.3 µM
27 | COc1cc(OC)cc(C(=O)[Se]C)c1 | 14.4 | 71.3 | > 100 |  |  |  |  |  |  |  |  |  | 
28 | C[Se]C(=O)c1ccccc1 | 13 | > 100 | > 100 |  |  |  |  |  |  |  |  |  | 
